Source: ChEMBL document CHEMBL4118249, “Discovery and Identification of Small Molecules as Methuosis Inducers with in Vivo Antitumor Activities” (J Med Chem, 2018)

Columns and labels:
[1] = system: MDA-MB-231; assay: Induction of methuosis in human MDA-MB-231 cells assessed as increase in vacuole formation at 10 uM after 24 hrs by phase contrast microscopic analysis relative to control; type: functional
[2] = system: MDA-MB-231; assay: Induction of methuosis in human MDA-MB-231 cells assessed as increase in vacuole formation at 1 uM after 24 hrs by phase contrast microscopic analysis relative to control; type: functional
[3] = system: MDA-MB-231; assay: Antiproliferative activity against human MDA-MB-231 cells after 48 hrs by MTS assay; type: functional, cell-based; details: MDA-MB-231, 48 h
[4] = system: MCF-10A; assay: Cytotoxicity against human MCF10A cells assessed as reduction in cell viability after 48 hrs by MTS assay; type: cell-based
[5] = system: SK-MEL-30; assay: Antiproliferative activity against human SK-MEL-30 cells after 48 hrs by MTS assay; type: functional, cell-based; details: SK-MEL-30, 48 h
[6] = system: MDA-MB-231; assay: Antitumor activity against human MDA-MB-231 cells xenografted in Balb/c nude mouse assessed as tumor growth inhibition at 20 mg/kg, iv administered once daily for 13 days measured 6 hrs post last dose relative to control; type: functional; details: MDA-MB-231, iv, read-out: TGI
How it was run: (§1)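 Female BALB/c nude mice (4–6 weeks) injected subcutaneously with 5×10^6 MDA-MB-231 cells; at ~100 mm3 (length×width²×0.5) randomized (n = 6) and dosed iv by tail vein once daily at 5 or 20 mg/kg in 10% Kolliphor HS 15 in saline, or vehicle; tumor volume and weight measured daily; tumors excised 6 h after final dose, H&E stained.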

[7] = system: MCF7; assay: Antiproliferative activity against human MCF7 cells after 48 hrs by MTS assay; type: functional, cell-based; details: MCF7, 48 h
[8] = system: MDA-MB-435S; assay: Antiproliferative activity against human MDA-MB-435S cells after 48 hrs by MTS assay; type: functional, cell-based
[9] = system: SK-MEL-28; assay: Antiproliferative activity against human SK-MEL-28 cells after 48 hrs by MTS assay; type: functional, cell-based; details: SK-MEL-28, 48 h
[10] = system: HepG2; assay: Antiproliferative activity against human HepG2 cells after 48 hrs by MTS assay; type: functional, cell-based; details: HepG2, 48 h
[11] = Half life in Balb/c nude mouse at 1 mg/kg, iv; type: ADME, organism-based; details: in vivo
[12] = system: A-375; assay: Antiproliferative activity against human A375 cells after 48 hrs by MTS assay; type: functional, cell-based; details: A-375, 48 h
[13] = Clearance in Balb/c nude mouse at 1 mg/kg, iv; type: ADME, organism-based; details: in vivo
[14] = system: A549; assay: Antiproliferative activity against human A549 cells after 48 hrs by MTS assay; type: functional, cell-based; details: A549, 48 h
[15] = Volume of distribution in Balb/c nude mouse at 1 mg/kg, iv; type: ADME, organism-based; details: in vivo
[16] = system: Mus musculus; assay: Toxicity in Balb/c nude mouse xenografted with human MDA-MB-231 cells assessed as body weight loss at 5 to 20 mg/kg, iv administered once daily for 13 days measured daily during compound dosing; details: in vivo, 312 h
[17] = system: MDA-MB-231; assay: Antitumor activity against human MDA-MB-231 cells xenografted in Balb/c nude mouse assessed as tumor growth inhibition at 5 mg/kg, iv administered once daily for 13 days measured 6 hrs post last dose relative to control; type: functional; details: MDA-MB-231, iv, read-out: TGI; how it was run: as §1
[18] = system: HCT-116; assay: Antiproliferative activity against human HCT116 cells after 48 hrs by MTS assay; type: functional, cell-based; details: HCT-116, 48 h
[19] = system: BGC-823; assay: Antiproliferative activity against human BGC823 cells after 48 hrs by MTS assay; type: functional, cell-based; details: BGC-823, 48 h

Structure (SMILES)	Activity [1] [%]	Activity [2] [%]	also measured
O=C(Nc1cccc(C(F)(F)F)c1)c1cccc(Nc2cc(-c3cccnc3)nc3[nH]ccc23)c1	80.23	3.78	
Cc1ccc(C(=O)Nc2cc(CN3CCN(C)CC3)cc(C(F)(F)F)c2)cc1Nc1cc(-c2cccnc2)nc2[nH]ccc12	0	0.62	
Cc1ccc(C(=O)Nc2cc(C(F)(F)F)cc(C(F)(F)F)c2)cc1Nc1cc(-c2cccnc2)nc2[nH]ccc12	0	0	
Cc1ccc(NC(=O)c2cccc(C(F)(F)F)c2)cc1Nc1cc(-c2cccc(Cl)c2)nc2[nH]ccc12	0.33	0.03	
Cc1ccc(NC(=O)c2cccc(C(F)(F)F)c2)cc1Nc1cc(-c2ccoc2)nc2[nH]ccc12	0	0.24	
Cc1ccc(NC(=O)c2cccc(C(F)(F)F)c2)cc1Nc1cc(-c2ccsc2)nc2[nH]ccc12	0.21	0	
Cc1ccc(NC(=O)c2cccc(C(F)(F)F)c2)cc1Nc1cc(-c2cccnc2)nc2[nH]ccc12	100	99.75	IC50 [3]: 1570 nM; IC50 [4]: > 10000 nM; IC50 [5]: 1660 nM; inhibition in vivo at 20 mg/kg [6]: 60.1%; IC50 [7]: 2610 nM; IC50 [8]: 2270 nM; IC50 [9]: 1370 nM; IC50 [10]: 1200 nM; half-life [11]: 8.74 h; IC50 [12]: 326 nM; clearance [13]: 36.5 mL/min/kg; IC50 [14]: 1890 nM; Vd [15]: 15.5 L/kg; Activity [16]: Non-Toxic; inhibition in vivo at 5 mg/kg [17]: 25.9%; IC50 [18]: 1010 nM; IC50 [19]: 1570 nM
Cc1ccc(NC(=O)c2cccc(C(F)(F)F)c2)cc1Nc1cc(-c2ccncc2)nc2[nH]ccc12	96.34	1.46	
O=C(Nc1cccc(Nc2cc(-c3cccnc3)nc3[nH]ccc23)c1)c1cccc(C(F)(F)F)c1	98.98	96.61	
Cc1ccc(NC(=O)c2cccc(C(F)(F)F)c2)cc1Nc1cc(-c2ccccc2)nc2[nH]ccc12	0	0	
Cc1ccc(C(=O)Nc2cccc(OC(F)(F)F)c2)cc1Nc1cc(-c2cccnc2)nc2[nH]ccc12	99.66	38.57	
Cc1ccc(NC(=O)c2cccc(C(F)(F)F)c2)cc1Nc1cc(-c2cccc(N)c2)nc2[nH]ccc12	1.63	0.27	
